Test system: MS2 coat protein
Assay: apparent Kd, MS2 coat protein; higher = weaker binding; RNA-MaP array; FMN 200 µM where present
Procedure, shortened: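 Each design was made on Illumina sequencing-chip clusters by stalled E. coli RNA polymerase and titrated with SNAP-549-labelled MS2 coat protein from 0.7 or 1.5 nM, doubling to 3 µM, in the absence and then the presence of constant ligand. The buffer was 100 mM Tris-HCl pH 7.5, 80 mM KCl, 4 mM MgCl2, BSA, DTT, yeast tRNA and Tween-20. The apparent Kd is the median of filtered per-cluster fits of binding curves, with green signal normalised to red-channel RNA signal and control-cluster median Fmax.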

[1] = designed as: ON switch for flavin mononucleotide, no ligand
[2] = ligand present: flavin mononucleotide, designed as: ON switch for flavin mononucleotide
[3] = designed as: OFF switch for flavin mononucleotide, no ligand
[4] = ligand present: flavin mononucleotide, designed as: OFF switch for flavin mononucleotide

Sequence	apparent Kd [1] [nM]	apparent Kd [2] [nM]	apparent Kd [3] [nM]	apparent Kd [4] [nM]
UCAAUCAUGUAAGGAUAUGCAGCCGAAACGGCUGCAGAAGGUACUAUAAUUACAUGAGGAUCACCCAUGUUAUAAAAUUUAUAU	169	35.2	–	–
CCGGAAACGGGUAGCUCACAUGAGGAUCACCCAUGUAAAACACAGGAUAUGGAUCCUAAUUGGAUCCAGAAGGGUGUGAGCUAC	40.1	23.6	–	–
UUACAGCAAGGAUAUACAUGAGGAUCACCCAUGUAUGCGUGUUCGAGAGAGGCCUACGGUAGAAGGUGCAUGUU	–	–	24.1	22.4
UUAGAUUAUUGAGGAUAUGGUUAUUUUUAUUAACCAGAAGGCAAACUCAACAUGAGGAUCACCCAUGUAUAAAGGGUAUUAGUU	–	–	84.9	82.7
AAGUAGAUCCGAGGAUAUACAAUCUGGAAACGGUACAUGAGGAUCACCCAUGUAGAAGGCGGAUCUACAGGUACUAAAGUACCA	–	–	7.4	16.4
CGCAUGCGUAGUAUUAGUUGCUGACAGGAUAUGACAUGAGGAUCACCCAUGUGAAAUAAGAAGAGUCAGAAGGGUCACGAUGCG	–	–	16.8	9.58
UUGGACGUCGUAGGAUAUGUAGGAUACUCCUACAUGAGGAUCACCCAUGUUGACAUGGAGGAAGGACAGAAGGACGGUGUCCAU	25.8	6.46	–	–
AUGAGAAAAGCAGGAUAUCUAUUGUCUCAGAAACAUGAGGAUCACCCAUGUAGAGAAGGGCUAAGACCGACUCUUCGGAGUUGA	–	–	9.66	9.77
ACGUUACAUGAGGAUCACCCAUGUGAGGAUAUGGUGCGGUAGUGUCCUGUCGCGUACUCCAGAAGGCGCGGGUG	–	–	204	147
CCACCUCCUGAGGAUAUUGCAUCACCCGACUGAUAAGAAGGCAGAACAUGAGGAUCACCCAUGUGGGUACUCAC	–	–	84	87.1
UGGUACUAGGGAGGAUAUGGGAAGAUACAUGAGGAUCACCCAUGUUUAAGAAUGCCGAGAGGCAACUAGAAGGCCCUAGCACCU	426	19	–	–
GUACCUUAUGAGAAGGCGAUCAUGAAACAUGAUCGAGGAUAUCAUGUAAACAUGAGGAUCACCCAUGUAUGGGUAUUAUGGUAA	31.8	10.2	–	–
UUCAAGUUGCGAGGAUAUCGUGUUAACAUGAGGAUCACCCAUGUAAAGGUUUAUUAAUUAAUCUUCGAGAAGGCGCUUAAUGUA	29.3	19.5	–	–
AAAAUGUCAGGAUAUGCGAAGGCAUCUGACAGAUGAGGAUUGCAGAAGGGACAUGAGGAUCACCCAUGUAAAAA	–	–	40.3	47.5
GGGAGACAUGAGGAUCACCCAUGUGAAAACGUGGCAGGAUAUGGAUGGAAACCAUACUGUCCAGAAGGGCCUUGUC	47.4	37.8	–	–
ACCUCGUCAGGAUAUCCUAUUAAUUGUUUCAUAUUUACUAUGGAGAAGGGACAUGAGGAUCACCCAUGUUGGUC	–	–	53.3	57.8
GCAGCUCCUGACAUGAGGAUCACCCAUGUUUAAUUAUUAAAUCAGGAUAUCCUCUCGAAACGAGAGGAGAAGGGAUAAGCUGCU	4.83	5.33	–	–
UCUGGUCAAGGAUAUGCGUAAUGUGUUACGGCACGAGGUCUACAUGAGGAUCACCCAUGUAGAAGGUGAUCAGA	–	–	18	17.9
UAUUUUAACUAAGGAUAUCUAUAUUAUGUUGAAACAUGAGGAUCACCCAUGUUCAUGAUAUUAUAGGAGAAGGUAGAUGAAUAA	6.59	5.44	–	–
GCAGAGCCUGACAUGAGGAUCACCCAUGUUAGAUUGUUAUGUCAGGAUAUUGUCUAGCAACUAGACAAGAAGGGAUGCUCUGCG	341	27.8	–	–
CGUUGUUAAGGAUAUGGACUCUUGAACAUGAGGAUCACCCAUGUGCGCGUGGUCUAAAUACCAGAAGGUGGCCGCC	–	–	31.7	29.3
AAUUAGGUCACAGGAUAUACAUCAUCCAUAGAUGUAGAAGGGUGUCAAAAUAAUAUCUGACAUGAGGAUCACCCAUGUUUCCAC	19.5	8.97	–	–
GGUGGGUUGCUGCCGGCACAUGAGGAUCACCCAUGUUUUGGGAAGGAUAUGGUACCUUUUUGGUGCCAGAAGGUCCCGUUGGUG	733	1000	–	–
UUUUAUGUCAAAGGAUAUAUAAAUAAAUUUAUAACAUGAGGAUCACCCAUGUACUUUAGUAUGAGGUAGAAGGUUGAUAAGAGA	35.4	23.3	–	–
AGUGUUUCGUUGUGACCCAUUCACAUGAGGAUCACCCAUGUAGAGGAUAUAGGUCACCACGGUUCCUAGAAGGCUGCAGGUGUG	–	–	5.71	7.3
GGGUACAUCGGAGGAUAUCAUGUAAAUACAUGAGGAUCACCCAUGUCGAUGGAGACAUCGGAGAUUGAGAAGGCAGAUGUACCG	333	18.1	–	–
GGCGAACAUGAGGAUCACCCAUGUCAGGAUAUCUCUCGCGUUGAAUUGAGGGUGUGUGAGAGAAGGGAUAUGUA	–	–	49.7	49.9
AAAAAGUGAGGAUAUACAUGAGGAUCACCCAUGUAAUAAAAAAAAAGGGUGGAAGAAAGUAGAAGGCACCAAAA	–	–	62.4	356
